Experimental data published in ChEMBL document CHEMBL4393705, “New chalcone-sulfonamide hybrids exhibiting anticancer and antituberculosis activity” (Eur J Med Chem, 2019).
Converted amounts (≈) assume the structure as drawn.

Key:
[1] = tested on: Mycobacterium tuberculosis; test: Antitubercular activity against Mycobacterium tuberculosis H37Rv ATCC27294 measured after 2-3 weeks by agar dilution SPOTi assay; format: functional; settings: H37Rv ATCC 27294
Method in brief: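 Agar dilution SPOTi on Middlebrook 7H10 with 0.5% glycerol and 10% OADC. Final compound levels 50, 20, 10, 5, 2 mg/L, added from DMSO dilutions. 2 µL of a 10^6 CFU/mL inoculum from a 4-week Löwenstein-Jensen culture spotted per well, incubated 2-3 weeks at 37°C. MIC is the lowest concentration with no visible growth. Repeated on a separate day; isoniazid was the reference.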

SR = test: Anticancer activity against human SR cells assessed as tumour cell growth at 10 uM after 48 hrs by SRB assay relative to control; format: functional
Method in brief: (§1)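 NCI 60-line primary screen at a single 10 μM dose in RPMI-1640 with 5% FBS and 2 mM L-glutamine. Cells were preincubated 24 h at 37 °C in 5% CO₂, with time-zero plates fixed with TCA. Compounds (DMSO, diluted in gentamicin medium) were incubated 48 h, then cells TCA-fixed and stained with 0.4% SRB (A515). Growth percent was derived from time-zero, control and treated absorbances.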

K562 = test: Anticancer activity against human K562 cells assessed as tumour cell growth at 10 uM after 48 hrs by SRB assay relative to control; format: functional; method in brief: as §1
NIH3T3 = test: Cytotoxicity against mouse 3T3 cells assessed as cell viability measured after 48 hrs by MTT assay; format: cell-based; settings: nih3t3, 48 h
Method in brief: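 3T3 fibroblasts in DMEM with 10% FBS and penicillin-streptomycin, seeded at 10^4 cells/well 24 h prior. Exposed 48 h to two-fold serial dilutions from a 100 mg/mL DMSO stock. MTT (5 mg/mL in PBS) added for 1.5 h, formazan dissolved in DMSO, read at 530 nm. Duplicate runs on different days. Value interpolated between DMSO (100%) and cycloheximide (0%) controls.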

Staphylococcus aureus = test: Antibacterial activity against Staphylococcus aureus measured every 120 mins for 36 hrs by LB broth two-fold serial dilution method; format: functional
Method in brief: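 Panel of 12 laboratory and clinical S. aureus strains with varied drug-susceptibility patterns. Compounds were two-fold serially diluted in LB broth from a maximum of 32 mg/L. Growth was followed by OD600 every 120 min for 36 h. Vancomycin was the positive control, and runs were in duplicate.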

[2] = tested on: Mycolicibacterium smegmatis; test: Antibacterial activity against Mycobacterium smegmatis MC2 155 measured after 48 hrs by agar dilution SPOTi assay; format: functional; settings: MC2 155, 48 h
Method in brief: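 SPOTi agar dilution on Middlebrook 7H10 without OADC. Cells were passaged in Middlebrook 7H9 and then spotted. Compounds were tested at 100, 50, 20, 10 and 5 mg/L, with kanamycin as positive control. Plates were incubated 48 h at 37°C. MIC was taken as the lowest concentration with no visible growth.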

[3] = Selectivity index, ratio of LC50 for mouse 3T3 cells to MIC for Mycobacterium tuberculosis H37Rv ATCC27294; format: toxicity; settings: read-out: Selectivity Index
HCT-116 = test: Anticancer activity against human HCT116 cells assessed as tumour cell growth at 10 uM after 48 hrs by SRB assay relative to control; format: functional; method in brief: as §1
M14 = test: Anticancer activity against human M14 cells assessed as tumour cell growth at 10 uM after 48 hrs by SRB assay relative to control; format: functional; method in brief: as §1
HL-60 = test: Anticancer activity against human HL60 cells assessed as tumour cell growth at 10 uM after 48 hrs by SRB assay relative to control; format: functional; method in brief: as §1

SMILES	MIC [1] [µM]	Activity (SR) [%]	Activity (K562) [%]	LC50 (NIH3T3) [µM]	MIC (Staphylococcus aureus) [µM]	MIC [2] [µM]	selectivity ratio [3]	Activity (HCT-116) [%]	Activity (M14) [%]	Activity (HL-60) [%]
COc1ccc(/C=C/C(=O)c2ccc(OC)c(S(N)(=O)=O)c2)cc1	> 144	28.1	38.78	96	> 57	> 175	–	–	–	–
COc1ccc(C(=O)/C=C/c2ccccc2)cc1S(=O)(=O)Nc1c(N)nc(SC)[nH]c1=O	42 (≈ 19.8 µg/mL)	–	35.63	17	> 57	> 175	0.4	35.18	–	–
COc1ccc(C(=O)/C=C/c2cc(OC)c(OC)c(OC)c2)cc1S(=O)(=O)Nc1c(N)nc(SC)[nH]c1=O	> 89	–	–	2.1	> 57	> 175	–	–	–	–
COc1ccc(C(=O)/C=C/c2ccc3c(c2)OCO3)cc1S(N)(=O)=O	> 138	–	44.59	132	> 57	> 175	–	19.22	–	–
COc1ccc(C(=O)/C=C/c2ccc3c(c2)OCO3)cc1S(=O)(=O)Nc1c(N)nc(SC)[nH]c1=O	> 97	–	53.79	7.1	> 57	> 175	–	18.36	–	–
COc1ccc(C(C)=O)cc1S(=O)(=O)Nc1c(N)nc(SC)[nH]c1=O	> 130	–	–	> 1600	> 57	> 175	–	–	94.85	–
COc1ccc(C(=O)/C=C/c2ccc(C)cc2)cc1S(=O)(=O)Nc1c(N)nc(SC)[nH]c1=O	41 (≈ 19.9 µg/mL)	–	38.79	7.2	> 57	> 175	0.18	10.78	–	–
COc1ccc(C(=O)/C=C/c2ccccc2)cc1S(N)(=O)=O	16 (≈ 5.08 µg/mL)	–	7.9	7.7	> 57	> 175	0.48	–	–	–
COc1ccc(C(=O)/C=C/c2cc(OC)c(OC)c(OC)c2)cc1S(N)(=O)=O	> 123	–	–	2.4	> 57	> 175	–	–	–	–
COc1ccc(/C=C/C(=O)c2ccc(OC)c(S(=O)(=O)Nc3c(N)nc(SC)[nH]c3=O)c2)cc1	> 100	–	54.26	6.5	> 57	> 175	–	24.01	–	–
COc1ccc(C(=O)/C=C/c2ccc(C)cc2)cc1S(N)(=O)=O	30 (≈ 9.94 µg/mL)	–	3.04	4.3	> 57	> 175	0.14	–	–	–
COc1ccc(C(C)=O)cc1S(N)(=O)=O	> 218	–	–	> 2700	> 57	> 175	–	–	–	74.74
C[C@@H]1C[C@@H]([C@H](O)CC2CC(=O)NC(=O)C2)C(=O)[C@@H](C)C1 [CYCLOHEXIMIDE]	–	–	–	< 2.2	–	–	–	–	–	–
NNC(=O)c1ccncc1 [ISONIAZID]	0.36 (≈ 0.0494 µg/mL)	–	–	–	–	–	–	–	–	–
